≈ marks a conversion by molar mass, not a printed value. Entries after “also recorded” stand apart in the source; their conditions may differ.
How the values were obtained:
[1] = target: T1, P. aeruginosa GluRS (Pseudomonas aeruginosa, UniProt Q9XCL6); test: Binding mode assay; assay type: biochemical; conditions: for mode of inhibition with respect to ATP: IC50 at ATP 25-1000 µM, Glu 100 µM; for mode of inhibition with respect to Glu: IC50 at Glu 25-300 µM, ATP held constant
T1 sequence (Q9XCL6 1-494): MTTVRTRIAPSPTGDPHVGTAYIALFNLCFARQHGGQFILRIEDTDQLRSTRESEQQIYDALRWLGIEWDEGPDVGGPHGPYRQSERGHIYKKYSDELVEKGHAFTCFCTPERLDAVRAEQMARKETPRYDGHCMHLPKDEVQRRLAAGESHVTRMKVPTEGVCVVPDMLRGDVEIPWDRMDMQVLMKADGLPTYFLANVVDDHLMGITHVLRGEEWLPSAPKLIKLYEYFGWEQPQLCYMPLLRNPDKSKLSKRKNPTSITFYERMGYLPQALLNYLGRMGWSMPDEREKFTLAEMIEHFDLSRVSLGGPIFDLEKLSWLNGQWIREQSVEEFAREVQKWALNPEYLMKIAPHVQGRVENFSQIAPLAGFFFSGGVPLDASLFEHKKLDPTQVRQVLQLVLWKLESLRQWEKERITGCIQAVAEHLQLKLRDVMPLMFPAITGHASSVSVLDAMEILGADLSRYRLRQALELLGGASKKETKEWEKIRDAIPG
How it was run: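 IC50 by the same SPA aminoacylation assay, with 0.05 µM P. aeruginosa GluRS and compound at 200–0.4 µM final, preincubated 15 min RT. Started with E. coli tRNA (0.75 µM tRNAGlu), 1 h at 37 °C, EDTA stop. DMSO-only positive controls. ATP series 25–1000 µM at 100 µM Glu. Glu series 25–300 µM at constant saturating ATP. Sigmoidal dose–response fit; mode inferred from IC50 change versus substrate level.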

[2] = target: T1, P. aeruginosa GluRS; test: SPA-based tRNA aminoacylation assay; assay type: biochemical
How it was run: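 P. aeruginosa GluRS was expressed in E. coli Rosetta 2(DE3) from pET101 and Ni-NTA purified. Final mix: 50 mM Tris-HCl pH 7.5, 8 mM MgCl2, 1.25 mM ATP, 1 mM spermine, 1 mM DTT, 100 µM [3H]Glu, 0.1 µM enzyme. Compound (200–0.4 µM) preincubated 15 min ambient; E. coli tRNA (0.75 µM tRNAGlu) added; 1 h 37 °C; EDTA stop. Poly-L-lysine yttrium silicate SPA beads (citrate pH 2.0), 1 h RT, scintillation count.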

[3] = tested on: NIH/3T3 cells; test: MTT in vitro cytotoxicity test; assay type: cell-based; conditions: 25–800 µg/mL, 24 h
[4] = tested on: Streptococcus pneumonia (ATCC 49619); test: Broth microdilution MIC; assay type: cell-based; conditions: Streptococcus pneumoniae, ATCC49619
[5] = tested on: Staphylococcus aureus (ATCC 29213); test: Broth microdilution MIC; assay type: cell-based; conditions: ATCC29213
[6] = tested on: S. aureus; test: Time-kill study; assay type: cell-based, Staphylococcus aureus; conditions: 4x MIC
[7] = tested on: S. pneumoniae; test: Time-kill study; assay type: cell-based, Streptococcus pneumoniae; conditions: 4x MIC
How it was run: (§1)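 Time-kill per CLSI M26-A, with compound at 4× MIC (broth microdilution MIC per CLSI M7-A7). Medium: Brain Heart Infusion or Trypticase Soy Broth, with or without 3% lysed horse blood. Viable counts by plating for CFU at 0, 2, 4, 6 and 24 h versus compound-free control cultures.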

[8] = tested on: Enterococcus faecalis (ATCC 29212); test: Broth microdilution MIC; assay type: cell-based; conditions: ATCC29212
[9] = tested on: E. faecalis; test: Time-kill study; assay type: cell-based, Enterococcus faecalis; conditions: 4x MIC, 0-24 h
How it was run: as §1

Structure (SMILES): CC1(C)SC(=S)N(/N=C/C=C/c2ccc([N+](=O)[O-])o2)C1N(O)C(=O)Nc1cccc(Cl)c1 (centres unmarked) [BT_04B09, 3-(3-chlorophenyl)-1-(5,5-dimethyl-3-{(E)-[(2E)-3-(5-nitrofuran-2-yl)prop-2-en-1-ylidene]amino}-2-thioxo-1,3-thiazolidin-4-yl)-1-hydroxyurea]
- mode of inhibition with respect to ATP [1]: noncompetitive; also recorded: remain constant
- mode of inhibition with respect to Glu [1]: competitive
- IC50 [2]: 24.9 µM
- cytotoxicity (MTT) [3]: not observed to be toxic
- MIC [4]: 32 µg/mL (≈ 64.5 µM)
- MIC [5]: 32 µg/mL (≈ 64.5 µM)
- bacteriostatic or bactericidal ([6]; 0-24 h): bactericidal
- regrowth in time-kill ([6]; at 24 h): some regrowth
- bacteriostatic or bactericidal ([7]; 0-24 h): bactericidal
- inhibition of growth in time-kill ([7]; all times tested): completely

Structure (SMILES): O=C(Nc1ccc(-c2cc(C(F)(F)F)nn2-c2ccccc2)cc1)Nc1ccc(F)cc1F [BT_03F04, 1-(2,4-difluorophenyl)-3-{4-[1-phenyl-3-(trifluoromethyl)-1H-pyrazol-5-yl]phenyl}urea]
- mode of inhibition with respect to ATP [1]: noncompetitive
- mode of inhibition with respect to Glu [1]: noncompetitive
- IC50 [2]: 21.9 µM
- MIC [8]: 2 µg/mL (≈ 4.36 µM)
- bacteriostatic or bactericidal [9]: bacteriostatic
- decrease in colony-forming units (CFUs) compared to the control [9]: 2–3 log10
- cytotoxicity (MTT) [3]: not observed to be toxic
- MIC [4]: 8 µg/mL (≈ 17.5 µM)
- bacteriostatic or bactericidal ([7]; 0-24 h): bacteriostatic
- decrease in colony-forming units (CFUs) compared to the control ([7]; 0-24 h): 2–3 log10
